# In ChEMBL document CHEMBL1157140, “Design and synthesis of trans 2-(furan-2-yl)vinyl heteroaromatic iodides with antitumour activity” (2008):
# System: MCF7
# Assay: Cytotoxicity against human MCF7 cells after 3 days by MTT assay
# Assay type: functional
# Settings: MCF7, 72 h
# Outline: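 MCF7 cells kept in medium with heat-inactivated foetal bovine serum, 2 mM L-alanyl-L-glutamine and penicillin–streptomycin at 37 °C, 5% CO₂. Seeded at 5 × 10³ cells/0.33 cm², then dosed after 24 h at final 0.01–100. Incubated 3 days, then MTT read at 570 nm. Each point averages 8 wells; untreated cells serve as control.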
row,SMILES,GI50 [nM]
1,Cc1ccc(/C=C/c2n(C)cc[n+]2C)o1,33100
2,Cn1cc[n+](C)c1/C=C/c1ccc(-c2ccc(Br)cc2)o1,617
3,C[n+]1c(/C=C/c2ccc(-c3cccc(Cl)c3)o2)ccc2ccccc21,57.5
4,Cn1cc[n+](C)c1/C=C/c1ccc(-c2ccc(Cl)cc2)o1,631
5,Cn1cc[n+](C)c1/C=C/c1ccc(-c2ccccc2Cl)o1,1380
6,Cn1cc[n+](C)c1/C=C/c1ccc(Br)o1,39800
7,C[n+]1ccccc1/C=C/c1ccc(-c2ccc(Cl)cc2)o1,219
8,COc1ccc(-c2ccc(/C=C/c3n(C)cc[n+]3C)o2)cc1Cl,224
9,C[n+]1c(/C=C/c2ccc(Br)o2)ccc2ccccc21,3160
10,C[n+]1c(/C=C/c2ccc(-c3ccc(Cl)cc3)o2)ccc2ccccc21,126
11,C(=C\c1ccco1)/c1cccc(/C=C/c2ccco2)n1,2510
12,C[n+]1ccccc1/C=C/c1ccc(-c2ccc(Br)cc2)o1,1000
13,C[n+]1c(/C=C/c2ccc(-c3ccc(Cl)cc3[N+](=O)[O-])o2)ccc2ccccc21,1740
14,C[n+]1ccccc1/C=C/c1ccc(-c2cc(C(F)(F)F)ccc2Cl)o1,331
15,C[n+]1ccccc1/C=C/c1ccc(-c2ccc(Cl)cc2Cl)o1,126
16,C[n+]1ccccc1/C=C/c1ccc(-c2ccc(Cl)c(Cl)c2)o1,380
17,Cn1cc[n+](C)c1/C=C/c1ccc(-c2cccc(Cl)c2)o1,1740
18,C[n+]1ccccc1/C=C/c1ccc(-c2ccccc2Cl)o1,2240
19,C[n+]1ccccc1/C=C/c1ccc(-c2cc(Cl)ccc2Cl)o1,38
20,Cn1cc[n+](C)c1/C=C/c1ccco1,100000
21,COc1ccc(-c2ccc(/C=C/c3cccc[n+]3C)o2)cc1Cl,66.1
22,C[n+]1ccccc1/C=C/c1ccc(-c2cccc(Cl)c2)o1,135
23,Cn1cc[n+](C)c1/C=C/c1ccc(-c2cc(Cl)ccc2Cl)o1,191
24,C[n+]1ccccc1/C=C/c1ccc(Br)o1,7940
25,COc1ccc(-c2ccc(/C=C/c3ccc4ccccc4[n+]3C)o2)cc1Cl,191
26,C[n+]1ccccc1/C=C/c1ccco1,70800
